Experimental data: ChEMBL document CHEMBL5303300, “EUbOPEN Chemogenomics Library - Multiplex” (2023)
“And” between values parts separate entries of the source, which are not always exact repeats. Identical values can stand only once.

Experiments:
U2OS = experiment: Multiplex assay against U2OS; assay type: toxicity, cell-based; details: human, number of replicates 2
In short: (§1)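 Live cells carried four stains from seeding: Hoechst33342, BioTracker Green Microtubule Cytoskeleton Dye, MitoTracker Red and Annexin V Alexa Fluor 680. They were imaged on a CQ1 microscope at 37°C and 5% CO2 after compound addition. Using CellPathfinder machine-learning gating, cells were split into Hoechst high-intensity objects or normal cells, normal cells into healthy, pyknosed or fragmented nuclei, and pyknosed cells into mitotic or apoptotic; tubulin, mitochondrial-mass and membrane-permeability phenotypes are per cents of healthy-nucleus cells.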

Fibroblast = experiment: Multiplex assay against human fibroblast; assay type: toxicity, cell-based; details: number of replicates 2; in short: as §1
[1] = 24 h, 10 µM, compound concentration 10 uM
[2] = 48 h, 1 µM, compound concentration 1 uM
[3] = 48 h, 10 µM, compound concentration 10 uM
[4] = 12 h, 1 µM, compound concentration 1 uM
[5] = 12 h, 10 µM, compound concentration 10 uM
[6] = 24 h, 1 µM, compound concentration 1 uM

CC(=O)N(CCN(C)C)c1ccc(N/C(=C2\C(=O)Nc3cc(Cl)ccc32)c2ccccc2)cn1
Population Apoptotic (%) (U2OS; [1]): 93% and 88%
Population Fragmented Nuclei (%) (U2OS; [1]): 10% and 16%
Population Healthy Nuclei (%) (U2OS; [1]): 31% and 23%
Population Hoechst High Intensity Objects (%) (U2OS; [1]): 3% and 4%
Population Membrane Permeable-Phenotype (%) (U2OS; [1]): 61% and 50%
Population Mitochondria Different-Phenotype (%) (U2OS; [1]): 76% and 90%
Population Mitotic Cells (%) (U2OS; [1]): 6% and 11%
Population Normal (%) (U2OS; [1]): 96% and 95%
Population Pyknosed Nuclei (%) (U2OS; [1]): 57% and 60%
Population Tubulin-Different-Phenotype (%) (U2OS; [1]): 87% and 90%
Population Apoptotic (%) (U2OS; [2]): 82% and 88%
Population Fragmented Nuclei (%) (U2OS; [2]): 3% and 13%
Population Healthy Nuclei (%) (U2OS; [2]): 86% and 66%
Population Hoechst High Intensity Objects (%) (U2OS; [2]): 0%
Population Membrane Permeable-Phenotype (%) (U2OS; [2]): 2% and 10%
Population Mitochondria Different-Phenotype (%) (U2OS; [2]): 1% and 5%
Population Mitotic Cells (%) (U2OS; [2]): 18% and 11%
Population Normal (%) (U2OS; [2]): 99% and 100%
Population Pyknosed Nuclei (%) (U2OS; [2]): 9% and 19%
Population Tubulin-Different-Phenotype (%) (U2OS; [2]): 67% and 47%
Population Apoptotic (%) (U2OS; [3]): 92% and 100%
Population Fragmented Nuclei (%) (U2OS; [3]): 26% and 38%
Population Healthy Nuclei (%) (U2OS; [3]): 11% and 2%
Population Hoechst High Intensity Objects (%) (U2OS; [3]): 3% and 2%
Population Membrane Permeable-Phenotype (%) (U2OS; [3]): 52% and 100%
Population Mitochondria Different-Phenotype (%) (U2OS; [3]): 48% and 100%
Population Mitotic Cells (%) (U2OS; [3]): 7% and 0%
Population Normal (%) (U2OS; [3]): 96% and 98%
Population Pyknosed Nuclei (%) (U2OS; [3]): 61% and 59%
Population Tubulin-Different-Phenotype (%) (U2OS; [3]): 100%
Population Apoptotic (%) (Fibroblast; [4]): 45% and 32%
Population Fragmented Nuclei (%) (Fibroblast; [4]): 15% and 19%
Population Healthy Nuclei (%) (Fibroblast; [4]): 54% and 64%
Population Hoechst High Intensity Objects (%) (Fibroblast; [4]): 0%
Population Membrane Permeable-Phenotype (%) (Fibroblast; [4]): 13% and 3%
Population Mitochondria Different-Phenotype (%) (Fibroblast; [4]): 2% and 4%
Population Mitotic Cells (%) (Fibroblast; [4]): 54% and 67%
Population Normal (%) (Fibroblast; [4]): 100%
Population Pyknosed Nuclei (%) (Fibroblast; [4]): 30% and 16%
Population Tubulin-Different-Phenotype (%) (Fibroblast; [4]): 26% and 21%
Total Cell Count (Fibroblast; [4]): 176 and 230
Population Apoptotic (%) (Fibroblast; [5]): 60% and 50%
Population Fragmented Nuclei (%) (Fibroblast; [5]): 15% and 20%
Population Healthy Nuclei (%) (Fibroblast; [5]): 50% and 56%
Population Hoechst High Intensity Objects (%) (Fibroblast; [5]): 0%
Population Membrane Permeable-Phenotype (%) (Fibroblast; [5]): 6% and 10%
Population Mitochondria Different-Phenotype (%) (Fibroblast; [5]): 35% and 27%
Population Mitotic Cells (%) (Fibroblast; [5]): 39% and 50%
Population Normal (%) (Fibroblast; [5]): 100% and 99%
Population Pyknosed Nuclei (%) (Fibroblast; [5]): 33% and 22%
Population Tubulin-Different-Phenotype (%) (Fibroblast; [5]): 88% and 81%
Total Cell Count (Fibroblast; [5]): 151 and 211
Population Apoptotic (%) (Fibroblast; [6]): 60% and 63%
Population Fragmented Nuclei (%) (Fibroblast; [6]): 17% and 22%
Population Healthy Nuclei (%) (Fibroblast; [6]): 56% and 62%
Population Hoechst High Intensity Objects (%) (Fibroblast; [6]): 0%
Population Membrane Permeable-Phenotype (%) (Fibroblast; [6]): 7%
Population Mitochondria Different-Phenotype (%) (Fibroblast; [6]): 1% and 4%
Population Mitotic Cells (%) (Fibroblast; [6]): 39% and 36%
Population Normal (%) (Fibroblast; [6]): 99%
Population Pyknosed Nuclei (%) (Fibroblast; [6]): 26% and 15%
Population Tubulin-Different-Phenotype (%) (Fibroblast; [6]): 25% and 24%
Total Cell Count (Fibroblast; [6]): 176 and 221
Population Apoptotic (%) (Fibroblast; [1]): 81% and 82%
Population Fragmented Nuclei (%) (Fibroblast; [1]): 17% and 15%
Population Healthy Nuclei (%) (Fibroblast; [1]): 41% and 46%
Population Hoechst High Intensity Objects (%) (Fibroblast; [1]): 2% and 0%
Population Membrane Permeable-Phenotype (%) (Fibroblast; [1]): 8% and 3%
Population Mitochondria Different-Phenotype (%) (Fibroblast; [1]): 63% and 70%
Population Mitotic Cells (%) (Fibroblast; [1]): 18% and 17%
Population Normal (%) (Fibroblast; [1]): 97% and 100%
Population Pyknosed Nuclei (%) (Fibroblast; [1]): 41% and 37%
Population Tubulin-Different-Phenotype (%) (Fibroblast; [1]): 90% and 83%
Total Cell Count (Fibroblast; [1]): 149 and 170
Population Apoptotic (%) (Fibroblast; [2]): 80% and 68%
Population Fragmented Nuclei (%) (Fibroblast; [2]): 19% and 25%
Population Healthy Nuclei (%) (Fibroblast; [2]): 59% and 61%
Population Hoechst High Intensity Objects (%) (Fibroblast; [2]): 0%
Population Membrane Permeable-Phenotype (%) (Fibroblast; [2]): 9% and 7%
Population Mitochondria Different-Phenotype (%) (Fibroblast; [2]): 2% and 5%
Population Mitotic Cells (%) (Fibroblast; [2]): 20% and 31%
Population Normal (%) (Fibroblast; [2]): 99% and 100%
Population Pyknosed Nuclei (%) (Fibroblast; [2]): 21% and 13%
Population Tubulin-Different-Phenotype (%) (Fibroblast; [2]): 36% and 29%
Total Cell Count (Fibroblast; [2]): 167 and 217
Population Apoptotic (%) (Fibroblast; [3]): 94% and 95%
Population Fragmented Nuclei (%) (Fibroblast; [3]): 25% and 23%
Population Healthy Nuclei (%) (Fibroblast; [3]): 25% and 17%
Population Hoechst High Intensity Objects (%) (Fibroblast; [3]): 0%
Population Membrane Permeable-Phenotype (%) (Fibroblast; [3]): 15% and 6%
Population Mitochondria Different-Phenotype (%) (Fibroblast; [3]): 48% and 43%
Population Mitotic Cells (%) (Fibroblast; [3]): 5% and 4%
Population Normal (%) (Fibroblast; [3]): 99% and 100%
Population Pyknosed Nuclei (%) (Fibroblast; [3]): 48% and 58%
Population Tubulin-Different-Phenotype (%) (Fibroblast; [3]): 89% and 81%
Total Cell Count (Fibroblast; [3]): 152 and 178
